Reference: ChEMBL document CHEMBL3745688, “Discovery of novel hybrids of diaryl-1,2,4-triazoles and caffeic acid as dual inhibitors of cyclooxygenase-2 and 5-lipoxygenase for cancer therapy” (Eur J Med Chem, 2016)

How the values were obtained:
[1] = target: T1, Prostaglandin G/H synthase 2 (Rattus norvegicus, UniProt P35355); assay: Inhibition of COX2 in rat abdominal macrophages assessed as PGE2 production pretreated for 30 mins followed by addition of 10 uM arachidonic acid as substrate for 20 mins by EIA
T1 sequence (P35355 whole entry): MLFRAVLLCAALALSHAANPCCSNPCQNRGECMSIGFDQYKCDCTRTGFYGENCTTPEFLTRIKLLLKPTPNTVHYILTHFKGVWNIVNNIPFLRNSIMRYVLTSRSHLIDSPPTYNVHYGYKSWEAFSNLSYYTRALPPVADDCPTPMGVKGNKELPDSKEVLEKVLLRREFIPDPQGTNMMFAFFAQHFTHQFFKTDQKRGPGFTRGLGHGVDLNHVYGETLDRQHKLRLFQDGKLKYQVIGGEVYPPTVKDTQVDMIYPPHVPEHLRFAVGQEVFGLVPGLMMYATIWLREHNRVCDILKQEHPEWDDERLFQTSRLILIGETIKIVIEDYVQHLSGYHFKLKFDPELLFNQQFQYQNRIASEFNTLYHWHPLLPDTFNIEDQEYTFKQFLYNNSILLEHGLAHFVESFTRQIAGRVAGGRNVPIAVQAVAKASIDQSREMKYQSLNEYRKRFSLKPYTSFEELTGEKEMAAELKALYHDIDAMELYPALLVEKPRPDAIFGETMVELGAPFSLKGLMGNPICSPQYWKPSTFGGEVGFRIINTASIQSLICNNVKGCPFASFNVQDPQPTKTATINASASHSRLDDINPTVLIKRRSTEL

[2] = Antitumor activity against mouse B16F10 cells xenografted in mouse assessed as inhibition of tumor growth at 40 mg/kg, iv after 25 days; type: functional; settings: B16-F10, iv, 600 h
Outline: (§1)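 B16-F10 cells implanted subcutaneously in the right oxter of ICR mice weighing 18-22 g. After 7 days, animals weighed and randomized into groups of 10. Dosed intravenously with vehicle (saline with 1% DMSO/2% poloxamer, 0.4 ml/mouse), 40 mg/kg test agent, or 5-FU 20 mg/kg. Killed on day 25 after implantation. Tumors excised and weighed; inhibition = (1 − treated/vehicle mean tumor weight)×100; body weights recorded at start and end.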

A549 = assay: Antiproliferative activity against human A549 cells after 72 hrs by MTT assay; type: functional, cell-based; settings: A549, 72 h
Outline: (§2)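 Cells seeded at 5×10^4/well, grown 24 h at 37 °C in 5% CO₂, then exposed to compounds dissolved in DMSO at a range of concentrations for 72 h. MTT (5 mg/mL in PBS) added for 4 h, then OD read at 570 nm. IC50 taken from dose-response curves, mean ± S.D. of three independent experiments.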

[3] = Antiproliferative activity against mouse B16F10 cells after 72 hrs by MTT assay; type: functional, cell-based; settings: B16-F10, 72 h; outline: as §2
[4] = Antiproliferative activity against human Caco2 cells after 72 hrs by MTT assay; type: functional, cell-based; settings: Caco-2, 72 h; outline: as §2
[5] = Antiproliferative activity against human PC3 cells after 72 hrs by MTT assay; type: functional, cell-based; settings: PC-3, 72 h; outline: as §2
[6] = Selectivity index, ratio of IC50 for rat COX2 to IC50 for calf COX1
Outline: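 Ratio of COX-2 IC50 to COX-1 IC50. COX-2 was measured in rat peritoneal macrophages: 1.0×10^6/well in RPMI 1640 with 5% FCS, grown 24 h, COX-1 inactivated with 1 mM aspirin, COX-2 induced with LPS 1 µg/mL for 6 h, compound added for 30 min, then arachidonic acid 10 µM for 20 min, PGE2 read by EIA. COX-1 was measured in calf aortic endothelial cells by 6-keto-PGF1α radioimmunoassay.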

[7] = target: T2, Polyunsaturated fatty acid 5-lipoxygenase (Rattus norvegicus, UniProt P12527); assay: Inhibition of 5-LOX in Sprague-Dawley rat leukocytes assessed as A23187 stimulated LTB4 production pretreated for 30 mins followed by addition of A23187 for 30 mins by EIA; type: cell-based
T2 sequence (P12527 whole entry): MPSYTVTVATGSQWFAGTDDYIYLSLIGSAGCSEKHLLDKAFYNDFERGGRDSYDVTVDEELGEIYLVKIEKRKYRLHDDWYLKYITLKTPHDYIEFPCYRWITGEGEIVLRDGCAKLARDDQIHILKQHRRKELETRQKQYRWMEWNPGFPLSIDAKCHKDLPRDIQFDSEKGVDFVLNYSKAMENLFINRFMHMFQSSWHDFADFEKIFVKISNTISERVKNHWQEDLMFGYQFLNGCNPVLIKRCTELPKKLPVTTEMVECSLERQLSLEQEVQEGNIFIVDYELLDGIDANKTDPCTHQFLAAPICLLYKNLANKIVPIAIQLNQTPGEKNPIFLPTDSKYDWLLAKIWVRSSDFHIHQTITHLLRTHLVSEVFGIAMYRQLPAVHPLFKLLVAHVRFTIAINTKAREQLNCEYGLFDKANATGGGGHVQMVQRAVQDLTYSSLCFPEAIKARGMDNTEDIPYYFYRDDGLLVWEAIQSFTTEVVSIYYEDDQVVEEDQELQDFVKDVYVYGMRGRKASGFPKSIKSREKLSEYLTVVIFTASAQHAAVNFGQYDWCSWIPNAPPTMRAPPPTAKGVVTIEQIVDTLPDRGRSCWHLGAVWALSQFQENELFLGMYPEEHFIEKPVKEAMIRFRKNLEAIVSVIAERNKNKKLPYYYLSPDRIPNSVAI
Outline: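 Rat peritoneal leukocytes collected from Sprague-Dawley rats primed i.p. with 0.2% glycogen (20 mL/kg). Cells in Hanks solution plated at 1.0×10^6/well and held 10 min at 37 °C. Pretreated 30 min with L-cysteine (10 mM), indomethacin (1 mg/L) and compound or DMSO. A23187 added for 30 min. LTB4 in the clarified supernatant measured by EIA; % inhibition from OD; IC50 by Bliss method.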

Mus musculus [8] = assay: Toxicity in mouse xenografted with B16F10 cells assessed as body weight at 40 mg/kg, iv measured after 25 days (reference value: 28.1 +/- 1.7 g); type: organism-based, B16-F10; settings: in vivo, 600 h; outline: as §1
[9] = target: T3, Prostaglandin G/H synthase 1 (Bos taurus, UniProt O62664); assay: Inhibition of COX1 in calf endotheliocyte assessed as 6keto-PGF1alpha production pretreated for 20 mins followed by addition of 10 uM arachidonic acid as substrate for 20 mins by radioimmuno assay
T3 sequence (O62664 whole entry): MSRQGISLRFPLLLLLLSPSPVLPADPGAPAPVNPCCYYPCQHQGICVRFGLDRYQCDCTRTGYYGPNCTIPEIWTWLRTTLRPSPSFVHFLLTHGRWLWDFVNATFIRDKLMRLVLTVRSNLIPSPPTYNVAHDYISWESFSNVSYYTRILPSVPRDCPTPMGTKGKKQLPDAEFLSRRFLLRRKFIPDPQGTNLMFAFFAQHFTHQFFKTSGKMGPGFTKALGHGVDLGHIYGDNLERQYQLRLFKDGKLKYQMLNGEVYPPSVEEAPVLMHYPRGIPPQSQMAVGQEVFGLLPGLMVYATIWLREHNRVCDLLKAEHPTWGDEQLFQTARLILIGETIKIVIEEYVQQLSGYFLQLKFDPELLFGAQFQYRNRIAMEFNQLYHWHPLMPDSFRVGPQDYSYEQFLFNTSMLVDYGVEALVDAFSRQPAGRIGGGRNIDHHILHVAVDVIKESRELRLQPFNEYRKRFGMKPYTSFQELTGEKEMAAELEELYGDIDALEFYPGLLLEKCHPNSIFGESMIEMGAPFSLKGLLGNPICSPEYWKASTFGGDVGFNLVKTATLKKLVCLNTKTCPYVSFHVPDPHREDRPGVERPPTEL
Outline: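 Endothelial cells from neonatal calf thoracic aorta plated at 1.0×10^6 in DMEM with 10% FBS and grown 24 h at 37 °C in 5% CO₂. Compound or DMSO added for 20 min, then arachidonic acid (10 μM) for another 20 min. 6-keto-PGF1α in the medium quantified by radioimmunoassay. IC50 is the mean of four determinations.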

Mus musculus [10] = assay: Toxicity in mouse xenografted with B16F10 cells assessed as body weight at 20 mg/kg, iv measured after 25 days (reference value: 28.1 +/- 1.7 g); type: organism-based, B16-F10; settings: in vivo, 600 h
[11] = Antitumor activity against mouse B16F10 cells xenografted in mouse assessed as inhibition of tumor growth at 20 mg/kg, iv after 25 days; type: functional; settings: B16-F10, iv, 600 h
[12] = target: T4, Prostaglandin G/H synthase 2 (Homo sapiens, UniProt P35354); assay: Inhibition of COX-2 (unknown origin)
T4 sequence (P35354 whole entry): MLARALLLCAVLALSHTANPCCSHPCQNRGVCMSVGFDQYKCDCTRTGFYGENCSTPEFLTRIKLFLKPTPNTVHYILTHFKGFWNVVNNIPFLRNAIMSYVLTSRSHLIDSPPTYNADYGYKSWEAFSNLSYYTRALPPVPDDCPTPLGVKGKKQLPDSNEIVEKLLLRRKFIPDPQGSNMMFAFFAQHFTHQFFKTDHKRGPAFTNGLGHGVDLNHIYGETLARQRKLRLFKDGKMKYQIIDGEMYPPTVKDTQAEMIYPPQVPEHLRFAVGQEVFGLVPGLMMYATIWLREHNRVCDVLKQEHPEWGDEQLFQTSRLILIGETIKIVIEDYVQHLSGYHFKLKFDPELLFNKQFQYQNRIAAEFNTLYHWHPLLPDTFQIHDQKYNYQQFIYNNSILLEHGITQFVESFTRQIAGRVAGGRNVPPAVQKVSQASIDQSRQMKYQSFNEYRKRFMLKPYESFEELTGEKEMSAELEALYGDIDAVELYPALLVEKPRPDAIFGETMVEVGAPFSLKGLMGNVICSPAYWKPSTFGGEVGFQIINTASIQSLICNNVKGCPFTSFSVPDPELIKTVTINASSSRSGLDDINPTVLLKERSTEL

| SMILES | IC50 [1] [µM] | inhibition in vivo at 40 mg/kg [2] [%] | IC50 (A549) [µM] | IC50 [3] [µM] | IC50 [4] [µM] | IC50 [5] [µM] | Ratio IC50 [6] | IC50 [7] [µM] | Activity (Mus musculus [8]) [g] | IC50 [9] [µM] | Activity (Mus musculus [10]) [g] | inhibition in vivo at 20 mg/kg [11] [%] | IC50 [12] [µM] |
| --- | --- | --- | --- | --- | --- | --- | --- | --- | --- | --- | --- | --- | --- |
| COc1cc(/C=C/C(=O)OCCSc2nc(-c3ccc(S(C)(=O)=O)cc3)n(-c3ccc(C(F)(F)F)cc3)n2)ccc1O | 0.21 | 58.9 | 6.78 | 8.65 | 9.05 | 7.46 | 0.01 | 0.81 | 26.3 | 20.5 |  |  |  |
| CS(=O)(=O)c1ccc(-c2nc(SCCCOC(=O)/C=C/c3ccccc3)nn2-c2ccc(Br)cc2)cc1 | 0.42 |  | 22.3 | 19.4 | 24.6 | 21.9 | 0.009 | 1.3 |  | 45.7 |  |  |  |
| O=c1[nH]cc(F)c(=O)[nH]1 [FLUOROURACIL] |  |  |  |  |  |  |  |  |  |  | 26 | 68.2 |  |
| CSc1nc(-c2ccc(S(N)(=O)=O)cc2)n(-c2ccc(Cl)cc2)n1 |  |  | 29.5 | 32.3 | 41.2 | 37.5 |  |  |  |  |  |  | 0.37 |
| CS(=O)(=O)c1ccc(-c2nc(SCCCNC(=O)/C=C/c3ccc(O)c(O)c3)nn2-c2ccc(F)cc2)cc1 | 0.12 |  | 22.1 | 18.7 | 20.9 | 23.1 | 0.009 | 0.71 |  | 13.2 |  |  |  |
